Laboratory results: ChEMBL document CHEMBL5257040, “Discovery of VU2957 (Valiglurax): An mGlu4 Positive Allosteric Modulator Evaluated as a Preclinical Candidate for the Treatment of Parkinson's Disease” (ACS Med Chem Lett, 2019)
pEC50, pIC50: −log10 of the molar value. Values after ≈ are worked out from the molar mass of the structure shown.

How the values were obtained:
[1] = Elimination half life in Beagle dog at 0.5 mg/kg, iv and measured upto 24 hrs by LC-MS/MS analysis; type: ADME, organism-based, Canis lupus familiaris; settings: in vivo, read-out: beta t1/2 (converted)
Outline: (§1)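 Single intravenous doses: mouse 1 mg/kg, SD rat 0.2 mg/kg, beagle dog 0.5 mg/kg, cynomolgus monkey 0.2 mg/kg. Plasma clearance, Vss and elimination half-life came from the plasma profiles. Values are means of two to three animals.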

[2] = target: Metabotropic glutamate receptor 6 (Homo sapiens, UniProt O15303); assay: Positive allosteric modulator activity at human mGlu6 in human HEK cells co-expressing […] assessed as increase in by thallium flux preincubated for 2.5 mins followed by gluatamate addition by thallium flux assay; type: cell-based
Cytochrome P450 2B6 = Cytochrome P450 2B6 (Homo sapiens, UniProt P20813); assay: Induction of CYP2B6 in human hepatocytes; type: ADME, cell-based
Outline: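 CYP1A2, 2B6 and 3A4 induction measured in human hepatocytes.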

Cytochrome P450 1A2 = Cytochrome P450 1A2 (Homo sapiens, UniProt P05177); assay: Inhibition of CYP1A2 in human liver microsomes using […] as substrate preincubated for 15 mins followed by NADPH addition and measured after 8 mins by LC/MS/MS analysis; type: ADME, Microsome
[3] = Oral bioavailability in Cynomolgus monkey at 3 mg/kg and measured upto 24 hrs by LC-MS/MS analysis; type: ADME, organism-based, Macaca fascicularis; settings: in vivo
Outline: (§2)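 Single-dose iv and oral PK in separate arms: mouse 1 mg/kg iv / 3 mg/kg po, SD rat 0.2/3, beagle 0.5/3, cynomolgus 0.2/3 mg/kg. Plasma parameters (Vss, Tmax, F) are means of two to three animals per species.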

[4] = Solubility of compound intestinal fluid assessed as AUC administered as active pharmaceutical ingredient (API) formulation; type: ADME
[5] = Clearance in Sprague-Dawley rat plasma at 0.2 mg/kg, iv and measured upto 24 hrs by LC-MS/MS analysis; type: ADME, organism-based; outline: as §1
[6] = target: Nuclear receptor subfamily 1 group I member 2 (Homo sapiens, UniProt O75469); assay: Activation of human PXR
[7] = AUC in Sprague-Dawley rat at 3 mg/kg, po administered as spray-dried dispersion formulation and measured after 24 hrs by LC-MS/MS analysis; type: ADME, organism-based; design: dose 3 mg/kg, time 24 hrs, route po; settings: in vivo
Outline: (§3)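 Rats were dosed orally at 3, 10 and 30 mg/kg with a spray-dried dispersion of the free base and HPMCP-HP55 polymer (25%/75%), in 30% Dexolve. Total plasma Cmax and AUC were measured, N = 3.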

[8] = Metabolic stability in human liver microsomes assessed as intrinsic clearance at 1 uM preincubated for 5 mins followed by NADPH addition and measured for 45 mins by LC/MS/MS analysis; type: ADME, Microsome; settings: time 50 min, read-out: CLH
[9] = Tmax in Sprague-Dawley rat at 3 mg/kg, po and measured upto 24 hrs by LC-MS/MS analysis; type: ADME, organism-based; settings: in vivo; outline: as §2
[10] = Volume of distribution at steady state in Sprague-Dawley rat at 0.2 mg/kg, iv and measured upto 24 hrs by LC-MS/MS analysis; type: ADME, organism-based; settings: in vivo, read-out: Vdss; outline: as §2
[11] = Genotoxicity in Salmonella typhimurium TA98 in presence of S9 fraction by Ames test; type: toxicity, subcellular; settings: salmonella enterica subsp. enterica serovar typhimurium
Outline: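 Ames bacterial reverse mutation test in strains TA98 and […], run with and without S9 metabolic activation.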

Nav1.5 = Nav1.5 (Homo sapiens, UniProt Q14524); assay: Inhibition of Nav1.5 (unknown origin) at 10 uM; type: toxicity
Outline: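 Eurofins Cardiac Profiler functional electrophysiology panel of potassium, calcium and sodium cardiac ion channels, including hERG. Compound tested at 10 μM, reported as percent inhibition.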

[12] = Elimination half life in Sprague-Dawley rat at 0.2 mg/kg, iv and measured upto 24 hrs by LC-MS/MS analysis; type: ADME, organism-based; settings: in vivo, read-out: beta t1/2 (converted); outline: as §1
[13] = target: Metabotropic glutamate receptor 8 (Rattus norvegicus, UniProt P70579); assay: Positive allosteric modulator activity at rat mGlu8 in human HEK cells co-expressing […] assessed as increase in by thallium flux preincubated for 2.5 mins followed by gluatamate addition by thallium flux assay; type: cell-based
Rattus norvegicus = assay: Reversal of haloperidol-induced catalepsy Sprague-Dawley rat model at 0.3 to 30 mg/kg,po; type: functional, organism-based; settings: dose 0.3-30 mg/kg
Outline: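 Sprague-Dawley rats received haloperidol 1.5 mg/kg i.p. to induce catalepsy, with the compound dosed orally at 0.3–30 mg/kg. Groups were 8–10 rats and compared with vehicle + haloperidol (p < 0.05). MED = lowest oral dose giving significant reversal.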

[14] = Protein binding in mouse plasma assessed as fraction unbound incubated for 4 hrs by equilibrium dialysis based LC/MS/MS analysis; type: ADME, cell-free
[15] = AUC (0 to infinity) in Sprague-Dawley rat at 3 mg/kg, po and measured upto 24 hrs by LC-MS/MS analysis; type: ADME, organism-based; design: time < 24 hrs, dose 3 mg/kg, route po; settings: in vivo
Outline: (§4)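 Single oral 3 mg/kg dose in mouse, SD rat, beagle dog and cynomolgus monkey. Total plasma exposure after the oral dose gave Cmax, Tmax, AUC0-inf and F. Values are means of two to three animals.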

[16] = Clearance in Beagle dog plasma at 0.5 mg/kg, iv and measured upto 24 hrs by LC-MS/MS analysis; type: ADME, organism-based, Canis lupus familiaris; outline: as §1
[17] = Cmax in Beagle dog at 3 mg/kg, po and measured upto 24 hrs by LC-MS/MS analysis; type: ADME, organism-based, Canis lupus familiaris; design: dose 3 mg/kg, time < 24 hrs, route po; settings: in vivo
Outline: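 Single oral 3 mg/kg dose in mouse, SD rat, beagle and cyno. Cmax is the peak total plasma concentration. Values are means of two to three animals.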

[18] = Volume of distribution at steady state in Cynomolgus monkey at 0.2 mg/kg, iv and measured upto 24 hrs by LC-MS/MS analysis; type: ADME, organism-based, Macaca fascicularis; settings: in vivo, read-out: Vdss; outline: as §2
[19] = Cmax in Sprague-Dawley rat at 30 mg/kg, po administered as spray-dried dispersion formulation and measured after 24 hrs by LC-MS/MS analysis; type: ADME, organism-based; design: time 24 hrs, dose 30 mg/kg, route po; settings: in vivo; outline: as §3
[20] = Brain to plasma permeability coefficient, Kp in Sprague-Dawley rat at 0.2 mg/kg, iv and measured upto 24 hrs by LC-MS/MS analysis; type: ADME, organism-based
Outline: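 Total brain to total plasma partition coefficient (Kp) measured in mouse, SD rat and cynomolgus monkey. The unbound ratio (Kp,uu) was corrected with brain homogenate binding. Values are means of two to three animals.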

[21] = target: Amine oxidase [flavin-containing] B (Homo sapiens, UniProt P27338); assay: Binding affinity to MAO-B (unknown origin)
[22] = AUC (0 to infinity) in Cynomolgus monkey at 3 mg/kg, po and measured upto 24 hrs by LC-MS/MS analysis; type: ADME, organism-based, Macaca fascicularis; design: time < 24 hrs, dose 3 mg/kg, route po; settings: in vivo; outline: as §4
Cytochrome P450 2D6 = Cytochrome P450 2D6 (Homo sapiens, UniProt P10635); assay: Inhibition of CYP2D6 in human liver microsomes using […] as substrate preincubated for 15 mins followed by NADPH addition and measured after 8 mins by LC/MS/MS analysis; type: ADME, Microsome
[23] = Solubility of compound in FaSSGF; type: ADME
[24] = Clearance in CD-1 mouse plasma at 1 mg/kg, iv and measured upto 24 hrs by LC-MS/MS analysis; type: ADME, organism-based; outline: as §1
[25] = target: Metabotropic glutamate receptor 1 (Rattus norvegicus, UniProt P23385); assay: Positive allosteric modulator activity at rat mGlu1 in human HEK cells assessed assessed as increase in calcium flux preincubated for 2.5 mins followed by gluatamate addition by Fluo-4 AM dye based calcium mobilization assay; type: cell-based
Sequence of Metabotropic glutamate receptor 1 (P23385 whole entry): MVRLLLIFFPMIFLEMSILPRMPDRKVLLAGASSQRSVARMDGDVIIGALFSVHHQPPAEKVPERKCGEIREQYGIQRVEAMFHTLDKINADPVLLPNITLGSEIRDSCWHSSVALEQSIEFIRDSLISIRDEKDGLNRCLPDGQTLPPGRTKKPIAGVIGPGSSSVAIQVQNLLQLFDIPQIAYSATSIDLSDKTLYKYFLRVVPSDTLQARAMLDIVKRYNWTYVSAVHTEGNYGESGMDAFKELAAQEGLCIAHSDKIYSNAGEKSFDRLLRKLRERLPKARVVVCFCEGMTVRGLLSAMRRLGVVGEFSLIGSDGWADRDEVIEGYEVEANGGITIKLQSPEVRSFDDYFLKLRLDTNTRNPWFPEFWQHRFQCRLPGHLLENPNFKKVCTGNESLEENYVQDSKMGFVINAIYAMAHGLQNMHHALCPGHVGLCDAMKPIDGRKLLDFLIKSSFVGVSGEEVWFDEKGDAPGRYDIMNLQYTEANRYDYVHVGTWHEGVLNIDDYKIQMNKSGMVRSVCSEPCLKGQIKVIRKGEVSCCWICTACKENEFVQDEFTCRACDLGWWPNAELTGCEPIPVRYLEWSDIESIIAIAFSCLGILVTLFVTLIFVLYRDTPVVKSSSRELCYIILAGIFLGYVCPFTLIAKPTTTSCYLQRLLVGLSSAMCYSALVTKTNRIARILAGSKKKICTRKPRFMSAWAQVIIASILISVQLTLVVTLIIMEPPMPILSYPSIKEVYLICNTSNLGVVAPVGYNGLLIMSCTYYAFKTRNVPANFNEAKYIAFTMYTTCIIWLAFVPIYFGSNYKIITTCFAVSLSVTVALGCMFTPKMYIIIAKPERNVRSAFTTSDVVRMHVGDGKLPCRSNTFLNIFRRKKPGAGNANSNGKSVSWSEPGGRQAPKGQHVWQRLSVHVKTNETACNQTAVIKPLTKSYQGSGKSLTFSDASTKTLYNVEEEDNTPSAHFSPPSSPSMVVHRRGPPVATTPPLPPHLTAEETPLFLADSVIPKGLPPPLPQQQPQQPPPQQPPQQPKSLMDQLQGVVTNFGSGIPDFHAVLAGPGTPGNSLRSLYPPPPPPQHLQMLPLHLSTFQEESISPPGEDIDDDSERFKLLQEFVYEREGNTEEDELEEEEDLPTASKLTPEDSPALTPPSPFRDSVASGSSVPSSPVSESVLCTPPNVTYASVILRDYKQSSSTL

Sequence of Nav1.5 (Q14524 whole entry): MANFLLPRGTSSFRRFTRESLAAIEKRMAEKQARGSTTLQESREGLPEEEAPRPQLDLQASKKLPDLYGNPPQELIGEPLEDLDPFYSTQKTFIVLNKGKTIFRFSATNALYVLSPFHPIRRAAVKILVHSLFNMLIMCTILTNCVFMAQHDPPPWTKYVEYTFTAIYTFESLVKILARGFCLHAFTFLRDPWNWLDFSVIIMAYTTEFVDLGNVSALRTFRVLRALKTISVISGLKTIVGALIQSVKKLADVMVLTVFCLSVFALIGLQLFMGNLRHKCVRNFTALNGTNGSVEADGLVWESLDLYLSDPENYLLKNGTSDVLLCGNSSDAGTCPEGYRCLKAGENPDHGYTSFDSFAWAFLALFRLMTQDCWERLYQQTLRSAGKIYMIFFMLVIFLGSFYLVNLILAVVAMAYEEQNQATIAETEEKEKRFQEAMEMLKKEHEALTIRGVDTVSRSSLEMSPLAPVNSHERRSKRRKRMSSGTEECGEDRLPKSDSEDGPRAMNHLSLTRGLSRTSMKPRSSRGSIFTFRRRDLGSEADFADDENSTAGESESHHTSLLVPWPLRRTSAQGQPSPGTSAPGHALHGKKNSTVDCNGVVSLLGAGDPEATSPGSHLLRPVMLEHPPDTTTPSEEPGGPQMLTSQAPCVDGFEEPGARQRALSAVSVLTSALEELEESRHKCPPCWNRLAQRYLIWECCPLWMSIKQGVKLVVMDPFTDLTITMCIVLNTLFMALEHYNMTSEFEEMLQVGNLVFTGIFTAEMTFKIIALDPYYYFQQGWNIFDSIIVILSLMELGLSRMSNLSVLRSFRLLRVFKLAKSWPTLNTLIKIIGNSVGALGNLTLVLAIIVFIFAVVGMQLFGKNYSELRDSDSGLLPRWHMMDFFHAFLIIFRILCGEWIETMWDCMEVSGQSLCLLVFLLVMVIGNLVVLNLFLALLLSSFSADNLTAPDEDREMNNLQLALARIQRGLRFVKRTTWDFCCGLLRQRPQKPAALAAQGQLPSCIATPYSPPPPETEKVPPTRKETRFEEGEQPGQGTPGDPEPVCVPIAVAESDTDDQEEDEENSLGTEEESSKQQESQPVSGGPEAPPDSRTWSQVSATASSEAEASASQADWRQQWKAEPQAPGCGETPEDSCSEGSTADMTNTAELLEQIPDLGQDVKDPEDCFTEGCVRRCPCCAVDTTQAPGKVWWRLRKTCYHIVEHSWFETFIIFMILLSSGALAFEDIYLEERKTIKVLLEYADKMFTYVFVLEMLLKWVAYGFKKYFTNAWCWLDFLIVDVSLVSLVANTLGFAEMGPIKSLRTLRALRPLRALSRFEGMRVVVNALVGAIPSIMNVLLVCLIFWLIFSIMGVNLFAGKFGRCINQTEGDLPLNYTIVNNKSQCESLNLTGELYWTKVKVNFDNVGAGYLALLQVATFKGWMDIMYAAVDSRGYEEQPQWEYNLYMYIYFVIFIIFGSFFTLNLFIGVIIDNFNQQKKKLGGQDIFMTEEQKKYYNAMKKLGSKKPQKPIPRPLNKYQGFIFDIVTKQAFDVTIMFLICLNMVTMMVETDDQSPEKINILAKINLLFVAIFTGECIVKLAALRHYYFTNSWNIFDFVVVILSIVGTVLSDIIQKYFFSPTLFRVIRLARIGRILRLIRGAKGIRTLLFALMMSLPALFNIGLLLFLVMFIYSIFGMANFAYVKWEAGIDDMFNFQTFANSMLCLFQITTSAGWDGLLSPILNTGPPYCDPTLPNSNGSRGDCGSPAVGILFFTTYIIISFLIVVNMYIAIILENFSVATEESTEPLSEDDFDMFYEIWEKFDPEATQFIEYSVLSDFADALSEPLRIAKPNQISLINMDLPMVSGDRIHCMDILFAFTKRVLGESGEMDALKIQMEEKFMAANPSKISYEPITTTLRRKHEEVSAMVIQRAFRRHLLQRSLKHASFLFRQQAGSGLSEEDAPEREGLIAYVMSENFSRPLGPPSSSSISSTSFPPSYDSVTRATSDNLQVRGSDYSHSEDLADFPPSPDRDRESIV
Sequence of Metabotropic glutamate receptor 8 (P70579 whole entry): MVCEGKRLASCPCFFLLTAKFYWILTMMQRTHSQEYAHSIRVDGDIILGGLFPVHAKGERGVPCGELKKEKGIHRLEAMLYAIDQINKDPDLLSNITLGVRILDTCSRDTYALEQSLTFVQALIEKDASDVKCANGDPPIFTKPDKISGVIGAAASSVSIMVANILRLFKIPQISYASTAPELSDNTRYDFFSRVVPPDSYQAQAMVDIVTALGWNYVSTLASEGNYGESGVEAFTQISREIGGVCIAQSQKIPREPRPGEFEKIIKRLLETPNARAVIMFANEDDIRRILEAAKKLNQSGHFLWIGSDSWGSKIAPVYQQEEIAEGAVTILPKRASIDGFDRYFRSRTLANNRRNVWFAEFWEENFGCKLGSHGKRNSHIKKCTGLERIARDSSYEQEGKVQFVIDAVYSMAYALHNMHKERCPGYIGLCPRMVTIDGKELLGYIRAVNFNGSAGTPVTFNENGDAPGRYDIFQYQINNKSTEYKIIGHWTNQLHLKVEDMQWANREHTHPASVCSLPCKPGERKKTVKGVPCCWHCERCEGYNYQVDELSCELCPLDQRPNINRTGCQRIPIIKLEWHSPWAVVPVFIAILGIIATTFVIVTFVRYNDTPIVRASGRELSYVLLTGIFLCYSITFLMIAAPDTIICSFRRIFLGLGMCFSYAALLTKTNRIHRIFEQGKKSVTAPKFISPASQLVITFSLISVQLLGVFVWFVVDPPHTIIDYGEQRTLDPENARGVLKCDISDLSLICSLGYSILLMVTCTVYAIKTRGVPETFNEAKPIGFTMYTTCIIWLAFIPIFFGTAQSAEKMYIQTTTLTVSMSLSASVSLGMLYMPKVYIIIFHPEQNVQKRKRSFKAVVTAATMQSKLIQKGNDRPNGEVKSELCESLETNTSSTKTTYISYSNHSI
Sequence of Cytochrome P450 1A2 (P05177 whole entry): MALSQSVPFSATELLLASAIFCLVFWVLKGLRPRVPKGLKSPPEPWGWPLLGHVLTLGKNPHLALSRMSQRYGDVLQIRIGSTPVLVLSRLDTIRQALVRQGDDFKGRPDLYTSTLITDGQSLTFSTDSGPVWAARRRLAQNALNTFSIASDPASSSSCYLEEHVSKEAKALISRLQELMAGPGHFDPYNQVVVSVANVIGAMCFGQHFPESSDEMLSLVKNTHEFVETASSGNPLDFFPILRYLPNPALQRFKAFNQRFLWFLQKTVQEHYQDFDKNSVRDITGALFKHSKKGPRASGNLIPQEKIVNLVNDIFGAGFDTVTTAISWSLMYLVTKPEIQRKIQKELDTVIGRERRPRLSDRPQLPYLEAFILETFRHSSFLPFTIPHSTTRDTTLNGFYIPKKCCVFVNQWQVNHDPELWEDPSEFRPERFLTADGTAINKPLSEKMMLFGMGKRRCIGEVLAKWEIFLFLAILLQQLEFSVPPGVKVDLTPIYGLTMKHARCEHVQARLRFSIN
Sequence of Cytochrome P450 2B6 (P20813 whole entry): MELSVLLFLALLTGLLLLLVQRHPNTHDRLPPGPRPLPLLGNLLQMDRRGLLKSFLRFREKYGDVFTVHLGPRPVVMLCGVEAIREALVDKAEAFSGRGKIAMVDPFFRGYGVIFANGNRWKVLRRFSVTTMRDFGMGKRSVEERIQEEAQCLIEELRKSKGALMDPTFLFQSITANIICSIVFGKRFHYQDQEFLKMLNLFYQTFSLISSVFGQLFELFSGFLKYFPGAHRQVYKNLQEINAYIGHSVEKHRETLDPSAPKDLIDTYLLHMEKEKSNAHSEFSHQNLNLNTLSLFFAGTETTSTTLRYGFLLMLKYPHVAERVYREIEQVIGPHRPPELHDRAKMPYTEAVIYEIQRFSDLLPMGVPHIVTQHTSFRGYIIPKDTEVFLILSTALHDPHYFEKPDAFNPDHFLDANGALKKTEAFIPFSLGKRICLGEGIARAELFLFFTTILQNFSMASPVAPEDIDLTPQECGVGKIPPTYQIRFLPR

In the case of `FC(F)(F)c1nccc2cc(Nc3n[nH]c4ncccc34)ccc12`, the half-life [1] was 2.95 h, the pEC50 [2] was < 5.00 and the Activity (Cytochrome P450 2B6) was “Not Active”. It also gave a pIC50 (Cytochrome P450 1A2) of 5.82, a bioavailability [3] of 31.6% and an AUC [4] of 25300 ng·h/mL. The clearance [5] was 37.7 mL/min/kg, the Activity [6] was “Not Active” and the AUC at 24 h [7] was 5.92 µM·h. The CLint scaled at 1 µM [8] was 9.1 mL/min/kg, the Tmax [9] was 2 h and the Vd [10] was 3 L/kg. The Activity [11] was “Non-Toxic”, the inhibition at 10 µM (Nav1.5) was < 50% and the half-life [12] was 1.05 h. For the same compound, the pEC50 [13] was < 5.00, the Activity (Rattus norvegicus) was “Dose-Dependent Effect” and the fraction unbound at 4 h [14] was 0.015. It also gave an AUC(0-inf) [15] of 9.66 µM·h, a clearance [16] of 31.6 mL/min/kg and a Cmax [17] of 0.49 µM. The Vd [18] was 3.2 L/kg, the Cmax [19] was 6.05 µM and the Kp at 24 h [20] was 1.51. For the same compound, the pEC50 [21] was < 4.52, the AUC(0-inf) [22] was 2.81 µM·h and the pIC50 (Cytochrome P450 2D6) was < 4.52. For the same compound, the solubility [23] was 9 µg/mL (≈ 27.3 µM), the clearance [24] was 78.3 mL/min/kg and the pEC50 [25] was < 5.00.
